According to ChEMBL document CHEMBL2412955, “Synthesis and antibacterial activities of N-substituted-glycinyl 1H-1,2,3-triazolyl oxazolidinones” (2013):
Converted amounts (≈) assume the structure as drawn.

Key:
Format in all cases: functional
[1] = system: Moraxella catarrhalis; assay: Antibacterial activity against Moraxella catarrhalis clinical isolate 3447 after 18 hrs by NCCLS agar dilution method; conditions: clinical isolate 3447, 18 h
Summary of the method: (§1)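 NCCLS agar dilution on Mueller-Hinton agar with 5% sheep blood added to support growth. Drug dilutions 0.12–64 µg/ml. Test agents in 80% DMSO in water, linezolid in 40% water in ethanol. Final inoculum 10^7 CFU/ml, 18 h at 35 °C. MIC read as the lowest concentration with no visible growth.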

[2] = system: Moraxella catarrhalis; assay: Antibacterial activity against Moraxella catarrhalis clinical isolate 2824 after 18 hrs by NCCLS agar dilution method; conditions: clinical isolate 2824, 18 h; summary of the method: as §1
[3] = system: Moraxella catarrhalis; assay: Antibacterial activity against Moraxella catarrhalis clinical isolate 255 after 18 hrs by NCCLS agar dilution method; conditions: clinical isolate 255, 18 h; summary of the method: as §1
[4] = system: Moraxella catarrhalis; assay: Antibacterial activity against Moraxella catarrhalis clinical isolate 138 after 18 hrs by NCCLS agar dilution method; conditions: clinical isolate 138, 18 h; summary of the method: as §1
[5] = system: Moraxella catarrhalis; assay: Antibacterial activity against Moraxella catarrhalis clinical isolate 125 after 18 hrs by NCCLS agar dilution method; conditions: clinical isolate 125, 18 h; summary of the method: as §1
[6] = system: Moraxella catarrhalis; assay: Antibacterial activity against Moraxella catarrhalis clinical isolate 112 after 18 hrs by NCCLS agar dilution method; conditions: clinical isolate 112, 18 h; summary of the method: as §1
[7] = system: Moraxella catarrhalis; assay: Antibacterial activity against Moraxella catarrhalis clinical isolate 36 after 18 hrs by NCCLS agar dilution method; conditions: clinical isolate 36, 18 h; summary of the method: as §1
[8] = system: Moraxella catarrhalis; assay: Antibacterial activity against Moraxella catarrhalis clinical isolate 1 after 18 hrs by NCCLS agar dilution method; conditions: clinical isolate 1, 18 h; summary of the method: as §1
[9] = system: Moraxella catarrhalis; assay: Antibacterial activity against Moraxella catarrhalis ATCC 8176 after 18 hrs by NCCLS agar dilution method; conditions: ATCC 8176, 18 h; summary of the method: as §1
[10] = system: Haemophilus influenzae; assay: Antibacterial activity against Haemophilus influenzae ATCC 49247 after 18 hrs by NCCLS agar dilution method; conditions: ATCC 49247, 18 h; summary of the method: as §1
[11] = system: Escherichia coli; assay: Antibacterial activity against Escherichia coli ATCC 25922 after 18 hrs by NCCLS agar dilution method; conditions: ATCC 25922, 18 h
Summary of the method: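 Agar dilution per NCCLS on Mueller-Hinton agar, drug dilutions 0.12–64 µg/ml. Linezolid dissolved in 40% water in ethanol, vancomycin in water, test agents in 80% DMSO in water. Inoculum 10^7 CFU/ml (final), incubated 35 °C for 18 h. MIC is the lowest concentration preventing visible growth.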

[12] = system: Enterococcus; assay: Antibacterial activity against vancomycin-resistant Enterococcus after 18 hrs by NCCLS agar dilution method
Summary of the method: (§2)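 Clinical isolates were tested by agar dilution on Mueller-Hinton agar with drug dilutions from 0.12 to 64 µg/ml. Test compounds were dissolved in 80% DMSO in water. Final inoculum was 10^7 CFU/ml, incubated at 35 °C for 18 h. MIC was the lowest concentration inhibiting visible growth.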

[13] = system: Enterococcus; assay: Antibacterial activity against vancomycin-susceptible Enterococcus after 18 hrs by NCCLS agar dilution method; summary of the method: as §2
[14] = system: Staphylococcus; assay: Antibacterial activity against methicillin-susceptible coagulase-negative Staphylococcus after 18 hrs by NCCLS agar dilution method; summary of the method: as §2
[15] = system: Staphylococcus; assay: Antibacterial activity against methicillin-resistant coagulase-negative Staphylococcus after 18 hrs by NCCLS agar dilution method; summary of the method: as §2
[16] = system: Staphylococcus aureus; assay: Antibacterial activity against methicillin-susceptible Staphylococcus aureus after 18 hrs by NCCLS agar dilution method; summary of the method: as §2
[17] = system: Staphylococcus aureus; assay: Antibacterial activity against methicillin-resistant Staphylococcus aureus after 18 hrs by NCCLS agar dilution method; summary of the method: as §2
[18] = system: Staphylococcus aureus; assay: Antibacterial activity against Staphylococcus aureus ATCC 25923 after 18 hrs by […] in presence of human plasma; conditions: ATCC 25923, Plasma
Summary of the method: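 To gauge plasma protein binding and/or plasma instability, MIC was determined in Mueller-Hinton broth containing 50% human plasma. Linezolid served as a reference agent. Ratio compares this MIC with the MIC obtained without plasma.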

[19] = system: Staphylococcus aureus; assay: Antibacterial activity against Staphylococcus aureus ATCC 25923 after 18 hrs by NCCLS agar dilution method; conditions: ATCC 25923, 18 h
Summary of the method: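 Plain Mueller-Hinton agar, agar dilution per NCCLS, concentrations 0.12–64 µg/ml. Test agents in 80% DMSO in water, linezolid in 40% water in ethanol, vancomycin in water. Final inoculum 10^7 CFU/ml, 35 °C for 18 h. MIC = lowest concentration inhibiting visible growth.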

[20] = system: Streptococcus pneumoniae; assay: Antibacterial activity against penicillin-resistant Streptococcus pneumoniae after 18 hrs by NCCLS agar dilution method
Summary of the method: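 Agar dilution was run on Mueller-Hinton agar supplemented with 5% sheep blood, with drug dilutions from 0.12 to 64 µg/ml. Test compounds were dissolved in 80% DMSO in water. Final inoculum was 10^7 CFU/ml, incubated at 35 °C for 18 h. MIC was the lowest concentration preventing visible growth.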

| Structure (SMILES) | MIC [1] | MIC [2] | MIC [3] | MIC [4] | MIC [5] | MIC [6] | MIC [7] | MIC [8] | MIC [9] | MIC [10] | MIC [11] | MIC [12] | MIC [13] | MIC [14] | MIC [15] | MIC [16] | MIC [17] | MIC [18] | MIC [19] | MIC [20] |
| --- | --- | --- | --- | --- | --- | --- | --- | --- | --- | --- | --- | --- | --- | --- | --- | --- | --- | --- | --- | --- |
| CC(=O)NC[C@H]1CN(c2ccc(N3CCOCC3)c(F)c2)C(=O)O1 [LINEZOLID] | 8 µg/mL (≈ 23.7 µM) | 8 µg/mL (≈ 23.7 µM) | 8 µg/mL (≈ 23.7 µM) | 8 µg/mL (≈ 23.7 µM) | 8 µg/mL (≈ 23.7 µM) | 8 µg/mL (≈ 23.7 µM) | 8 µg/mL (≈ 23.7 µM) | 8 µg/mL (≈ 23.7 µM) | 8 µg/mL (≈ 23.7 µM) | 8 µg/mL (≈ 23.7 µM) | > 64 µg/mL | 0.5 µg/mL (≈ 1.48 µM) | 0.5 µg/mL (≈ 1.48 µM) | 0.5 µg/mL (≈ 1.48 µM) | 0.5 µg/mL (≈ 1.48 µM) | 0.5 µg/mL (≈ 1.48 µM) | 0.5 µg/mL (≈ 1.48 µM) |  |  |  |
| Cc1cn(C[C@H]2CN(c3ccc(N4CCN(C(=O)CNC(=O)c5cccs5)CC4)c(F)c3)C(=O)O2)nn1 | ≥ 8 µg/mL | 8 µg/mL (≈ 15.2 µM) | 8 µg/mL (≈ 15.2 µM) | 8 µg/mL (≈ 15.2 µM) | 8 µg/mL (≈ 15.2 µM) | 8 µg/mL (≈ 15.2 µM) | 8 µg/mL (≈ 15.2 µM) | ≥ 8 µg/mL | 8 µg/mL (≈ 15.2 µM) | 16 µg/mL (≈ 30.3 µM) | > 64 µg/mL | 1 µg/mL (≈ 1.9 µM) | 1 µg/mL (≈ 1.9 µM) | 1 µg/mL (≈ 1.9 µM) | 1 µg/mL (≈ 1.9 µM) | 1 µg/mL (≈ 1.9 µM) | 1 µg/mL (≈ 1.9 µM) | 8 µg/mL | 2 µg/mL (≈ 3.79 µM) | 0.5 µg/mL (≈ 0.948 µM) |
| Cc1cn(C[C@H]2CN(c3ccc(N4CCN(C(=O)CNC(=O)c5cccnc5)CC4)c(F)c3)C(=O)O2)nn1 | 8 µg/mL (≈ 15.3 µM) | 8 µg/mL (≈ 15.3 µM) | 4 µg/mL (≈ 7.65 µM) | 4 µg/mL (≈ 7.65 µM) | 4 µg/mL (≈ 7.65 µM) | 4 µg/mL (≈ 7.65 µM) | > 4 µg/mL | > 4 µg/mL | 8 µg/mL (≈ 15.3 µM) | 8 µg/mL (≈ 15.3 µM) | > 64 µg/mL | 1 µg/mL (≈ 1.91 µM) | 1 µg/mL (≈ 1.91 µM) | 1 µg/mL (≈ 1.91 µM) | 1 µg/mL (≈ 1.91 µM) | 1 µg/mL (≈ 1.91 µM) | 1 µg/mL (≈ 1.91 µM) | 4 µg/mL | 2 µg/mL (≈ 3.83 µM) | 0.25 µg/mL (≈ 0.478 µM) |
| Cc1cn(C[C@H]2CN(c3ccc(N4CCN(C(=O)CNC(=O)c5ccco5)CC4)c(F)c3)C(=O)O2)nn1 | > 8 µg/mL | > 8 µg/mL | > 8 µg/mL | > 8 µg/mL | > 8 µg/mL | > 8 µg/mL | > 8 µg/mL | > 8 µg/mL | 8 µg/mL (≈ 15.6 µM) | 4 µg/mL (≈ 7.82 µM) | > 64 µg/mL | 2 µg/mL (≈ 3.91 µM) | 2 µg/mL (≈ 3.91 µM) | 2 µg/mL (≈ 3.91 µM) | 2 µg/mL (≈ 3.91 µM) | 2 µg/mL (≈ 3.91 µM) | 2 µg/mL (≈ 3.91 µM) | 4 µg/mL | 2 µg/mL (≈ 3.91 µM) | 0.5 µg/mL (≈ 0.977 µM) |
| O=C(NCC(=O)N1CCN(c2ccc(N3C[C@H](Cn4ccnn4)OC3=O)cc2F)CC1)c1cccs1 | 8 µg/mL (≈ 15.6 µM) | 8 µg/mL (≈ 15.6 µM) | 8 µg/mL (≈ 15.6 µM) | 8 µg/mL (≈ 15.6 µM) | 8 µg/mL (≈ 15.6 µM) | 8 µg/mL (≈ 15.6 µM) | 8 µg/mL (≈ 15.6 µM) | 8 µg/mL (≈ 15.6 µM) | 8 µg/mL (≈ 15.6 µM) | 16 µg/mL (≈ 31.2 µM) | > 64 µg/mL | 1 µg/mL (≈ 1.95 µM) | 1 µg/mL (≈ 1.95 µM) | 0.5 µg/mL (≈ 0.974 µM) | 0.5 µg/mL (≈ 0.974 µM) | 0.5 µg/mL (≈ 0.974 µM) | 0.5 µg/mL (≈ 0.974 µM) | 8 µg/mL | 1 µg/mL (≈ 1.95 µM) | 0.5 µg/mL (≈ 0.974 µM) |
| Cc1cn(C[C@H]2CN(c3ccc(N4CCN(C(=O)CNC(=O)c5ccccc5)CC4)c(F)c3)C(=O)O2)nn1 | 4 µg/mL (≈ 7.67 µM) | 4 µg/mL (≈ 7.67 µM) | 4 µg/mL (≈ 7.67 µM) | 4 µg/mL (≈ 7.67 µM) | 4 µg/mL (≈ 7.67 µM) | 4 µg/mL (≈ 7.67 µM) | 4 µg/mL (≈ 7.67 µM) | 4 µg/mL (≈ 7.67 µM) | 8 µg/mL (≈ 15.3 µM) | 32 µg/mL (≈ 61.4 µM) | > 64 µg/mL | 0.5 µg/mL (≈ 0.959 µM) | 0.5 µg/mL (≈ 0.959 µM) | 0.5 µg/mL (≈ 0.959 µM) | 0.5 µg/mL (≈ 0.959 µM) | 0.5 µg/mL (≈ 0.959 µM) | 0.5 µg/mL (≈ 0.959 µM) | 16 µg/mL | 1 µg/mL (≈ 1.92 µM) | 2 µg/mL (≈ 3.83 µM) |
| O=C(NCC(=O)N1CCN(c2ccc(N3C[C@H](Cn4ccnn4)OC3=O)cc2F)CC1)c1cccnc1 | 8 µg/mL (≈ 15.7 µM) | 8 µg/mL (≈ 15.7 µM) | 8 µg/mL (≈ 15.7 µM) | 8 µg/mL (≈ 15.7 µM) | 8 µg/mL (≈ 15.7 µM) | 8 µg/mL (≈ 15.7 µM) | 8 µg/mL (≈ 15.7 µM) | 8 µg/mL (≈ 15.7 µM) | 8 µg/mL (≈ 15.7 µM) | 8 µg/mL (≈ 15.7 µM) | > 64 µg/mL | 2 µg/mL (≈ 3.93 µM) | 2 µg/mL (≈ 3.93 µM) | 1 µg/mL (≈ 1.97 µM) | 1 µg/mL (≈ 1.97 µM) | 1 µg/mL (≈ 1.97 µM) | 1 µg/mL (≈ 1.97 µM) | 8 µg/mL | 2 µg/mL (≈ 3.93 µM) | 0.25 µg/mL (≈ 0.492 µM) |
| O=C(NCC(=O)N1CCN(c2ccc(N3C[C@H](Cn4ccnn4)OC3=O)cc2F)CC1)c1ccco1 |  |  |  |  |  |  |  |  | 16 µg/mL (≈ 32.2 µM) | 16 µg/mL (≈ 32.2 µM) | > 64 µg/mL | 1 µg/mL (≈ 2.01 µM) | 1 µg/mL (≈ 2.01 µM) | 1 µg/mL (≈ 2.01 µM) | 1 µg/mL (≈ 2.01 µM) | 1 µg/mL (≈ 2.01 µM) | 1 µg/mL (≈ 2.01 µM) | 2 µg/mL | 2 µg/mL (≈ 4.02 µM) | 0.25 µg/mL (≈ 0.503 µM) |
